Measured values: ChEMBL document CHEMBL4330167, “Chloraserrtone A, a Sesquiterpenoid Dimer from Chloranthus serratus” (J Nat Prod, 2019)

Tests used:
[1] = Cytotoxicity against mouse RAW264.7 cells assessed as cellular metabolic activity at 50 uM after 48 hrs by MTT assay relative to control; assay type: ADME, cell-based; details: read-out: Activity
Method in brief: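 RAW264.7 cells at 5 × 10^4 cells/mL exposed to 50 μM test agent (DMSO solution) for 48 h. MTT then added at 5 mg/mL in sterile PBS for 4 h; formazan dissolved in DMSO and absorbance read at 490 nm. Triplicate treatments.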

[2] = tested on: RAW264.7; assay: Anti-inflammatory activity in mouse RAW264.7 cells assessed as inhibition of LPS-induced NO production preincubated for 30 mins followed by LPS stimulation and measured after 24 hrs by Griess reagent based colorimetric method; assay type: functional, cell-based
Method in brief: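 RAW264.7 murine macrophages in DMEM with 10% supplement, 37 °C, 5% CO2, grown 24 h before treatment. Test agents at several concentrations added 30 min before 1 μg/mL LPS (or no LPS). After 24 h, supernatant mixed with Griess reagents I and II; absorbance at 560 nm. IC50 derived only where cell activity at 50 μM stayed ≥50%. L-NIL as positive control.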

Structure (SMILES) | viability at 48 h, 50 µM [1] [%] | IC50 [2] [µM]
CC1=C2C3=C4[C@@](C)(C(=O)[C@@]2(O)OC1=O)[C@@H]1C[C@@H]1[C@@]4(O)C[C@@H]1[C@]32OC(=O)C3=C2C[C@H]2[C@](O)(COC(=O)/C(C)=C/COC(=O)CCC(=O)OC3)[C@H]3C[C@H]3[C@]12C [SPICACHLORANTIN B] | < 50 | 
COC(=O)/C(C)=C1\C(=O)[C@H](O)[C@]2(C)C3=C(C[C@@H]4[C@]5(OC(=O)C(CO)=C5C[C@H]5[C@H](COC(C)=O)[C@H]6C[C@H]6[C@]45C)[C@H]31)[C@H]1C[C@H]12 | 97 | 3.7
C/C=C(\C)C(=O)OC[C@]1(O)[C@H]2C[C@H]2[C@]2(C)[C@@H]3C[C@@]4(O)C5=C(C6=C(C)C(=O)O[C@]6(O)[C@H](O)[C@@]5(C)[C@@H]5C[C@@H]54)[C@@]34OC(=O)C(COC(C)=O)=C4C[C@@H]12 [SARCANDROLIDE D] | < 50 | 
CO[C@@]12OC(=O)C(C)=C1C1=C3[C@](C)([C@@H]4C[C@@H]4[C@@]3(O)C[C@@H]3[C@]14OC(=O)C1=C4C[C@H]4[C@](O)(COC(=O)/C(C)=C/COC(=O)CCC(=O)OC1)[C@H]1C[C@H]1[C@]34C)[C@H]2O | < 50 | 
COC(=O)/C(C)=C1/C(=O)[C@H](O)[C@]2(C)C3=C(C[C@@H]4[C@]5(OC(=O)C6=C5C[C@H]5[C@](O)(COC(=O)/C(C)=C/COC(=O)CCC(=O)OC6)[C@H]6C[C@H]6[C@]45C)[C@H]31)[C@H]1C[C@H]12 | 66.5 | 25.5
COC(=O)/C(C)=C1\C(=O)[C@H](O)[C@@]2(C)[C@@H]3C[C@@H]3[C@@]34CCC5=C6C3=C(C(=O)[C@H](O)[C@@]6(C)[C@@H]3C[C@H]53)[C@](C)(C(=O)OC)[C@@H]1[C@@]24O | < 50 | 
CC1=C2C3=C4[C@](C)([C@@H]5C[C@@H]5[C@@]4(O)C[C@@H]4[C@]35OC(=O)C3=C5C[C@H]5[C@](O)(COC(=O)/C=C(\C)COC(=O)CCC(=O)OC3)[C@H]3C[C@H]3[C@]45C)[C@@H](O)[C@@]2(O)OC1=O | < 50 | 
COC(=O)CCC(=O)OCC1=C2C[C@H]3[C@](O)(COC(=O)/C=C(\C)CO)[C@H]4C[C@H]4[C@]3(C)[C@@H]3CC4=C5[C@H](/C(=C(\C)C(=O)OC)C(=O)[C@H](O)[C@@]5(C)[C@@H]5C[C@H]45)[C@]23OC1=O | 71.5 | 23.1
C/C=C(\C)C(=O)OC[C@]1(O)[C@H]2C[C@H]2[C@]2(C)[C@@H]3CC4=C5[C@H](/C(=C(/C)C(=O)OC)C(=O)[C@H](O)[C@@]5(C)[C@@H]5C[C@H]45)[C@@]34OC(=O)C(COC(C)=O)=C4C[C@@H]12 | < 50 | 
CC(=N)NCCCC[C@H](N)C(=O)O [L-NIL] | 93.3 | 7
COC(=O)/C(C)=C1\C(=O)[C@H](O)[C@]2(C)C3=C(C[C@@H]4[C@]5(OC(=O)C6=C5C[C@H]5[C@](O)(COC(=O)/C=C(\C)COC(=O)CCC(=O)OC6)[C@H]6C[C@H]6[C@]45C)[C@H]31)[C@H]1C[C@H]12 [SHIZUKAOL F] | 53.1 | > 50
COC(=O)/C(C)=C1\C(=O)[C@H](O)[C@]2(C)C3=C(C[C@@H]4[C@]5(OC(=O)C6=C5C[C@H]5[C@](O)(COC(=O)/C(C)=C/COC(=O)CCC(=O)OC6)[C@H]6C[C@H]6[C@]45C)[C@H]31)[C@H]1C[C@H]12 [SHIZUKAOL B] | 55.4 | > 50
